Measurements as given in paper PMC6850587 (Neurogastroenterology and Motility, 2019).

Legend:
[1] = target: T1, recombinant human δ-opioid receptor (Homo sapiens, UniProt P41143); assay: radioligand displacement, [3H]-DADLE; type: binding
[2] = target: T2, rat recombinant δ-opioid receptor (Rattus norvegicus, UniProt P33533); assay: radioligand displacement, [3H]-DADLE; type: binding
Summary of the method: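 δ-Opioid receptor sites labelled with [³H]-DADLE and displaced by test compound. The IC₅₀ is the concentration inhibiting 50% of specific binding. Ki = IC₅₀/(1 + L/Kd), where L is the radioligand concentration and the radioligand Kd comes from Scatchard plot analysis. Duplicate measurements in two or three independent experiments; data where fitting failed were excluded.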

[3] = target: T2, rat recombinant δ-opioid receptor; assay: […]-GTPγS binding functional assay; type: biochemical; conditions: antagonist mode, against agonist
[4] = target: T3, recombinant human μ-opioid receptor (Homo sapiens, UniProt P35372); assay: radioligand displacement, [3H]-DAMGO; type: binding
T3 sequence (P35372 whole entry): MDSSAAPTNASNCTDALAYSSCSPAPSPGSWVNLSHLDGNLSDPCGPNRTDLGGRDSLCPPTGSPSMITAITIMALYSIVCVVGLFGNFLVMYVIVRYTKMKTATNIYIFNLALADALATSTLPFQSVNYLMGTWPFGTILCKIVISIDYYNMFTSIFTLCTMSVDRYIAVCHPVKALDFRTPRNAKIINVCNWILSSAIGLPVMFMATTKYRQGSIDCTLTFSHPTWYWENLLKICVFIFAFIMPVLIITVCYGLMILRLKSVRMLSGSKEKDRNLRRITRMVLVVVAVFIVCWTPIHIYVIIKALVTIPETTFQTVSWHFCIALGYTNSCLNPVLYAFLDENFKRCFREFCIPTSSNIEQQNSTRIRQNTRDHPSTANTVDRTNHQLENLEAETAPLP

[5] = target: T4, recombinant human κ-opioid receptor (Homo sapiens, UniProt P41145); assay: […]-GTPγS binding functional assay; type: biochemical; conditions: antagonist mode, against agonist
T4 sequence (P41145 whole entry): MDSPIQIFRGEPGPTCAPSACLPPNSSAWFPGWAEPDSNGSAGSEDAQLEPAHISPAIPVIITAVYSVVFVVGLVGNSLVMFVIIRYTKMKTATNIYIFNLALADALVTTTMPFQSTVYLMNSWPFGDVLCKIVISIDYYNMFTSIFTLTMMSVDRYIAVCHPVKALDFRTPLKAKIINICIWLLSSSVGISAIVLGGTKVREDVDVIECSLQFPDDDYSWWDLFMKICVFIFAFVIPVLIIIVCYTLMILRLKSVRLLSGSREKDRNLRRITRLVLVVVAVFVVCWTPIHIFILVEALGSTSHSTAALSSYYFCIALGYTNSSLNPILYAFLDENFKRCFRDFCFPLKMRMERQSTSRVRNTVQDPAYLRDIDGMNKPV

[6] = target: T1, recombinant human δ-opioid receptor; assay: […]-GTPγS binding functional assay; type: biochemical
[7] = target: T3, recombinant human μ-opioid receptor; assay: […]-GTPγS binding functional assay; type: biochemical; conditions: antagonist mode, against agonist
[8] = target: T4, recombinant human κ-opioid receptor; assay: […]-GTPγS binding functional assay; type: biochemical
[9] = target: T5, rat recombinant μ-opioid receptor (Rattus norvegicus, UniProt P33535); assay: radioligand displacement, [3H]-DAMGO; type: binding
T5 sequence (P33535 whole entry): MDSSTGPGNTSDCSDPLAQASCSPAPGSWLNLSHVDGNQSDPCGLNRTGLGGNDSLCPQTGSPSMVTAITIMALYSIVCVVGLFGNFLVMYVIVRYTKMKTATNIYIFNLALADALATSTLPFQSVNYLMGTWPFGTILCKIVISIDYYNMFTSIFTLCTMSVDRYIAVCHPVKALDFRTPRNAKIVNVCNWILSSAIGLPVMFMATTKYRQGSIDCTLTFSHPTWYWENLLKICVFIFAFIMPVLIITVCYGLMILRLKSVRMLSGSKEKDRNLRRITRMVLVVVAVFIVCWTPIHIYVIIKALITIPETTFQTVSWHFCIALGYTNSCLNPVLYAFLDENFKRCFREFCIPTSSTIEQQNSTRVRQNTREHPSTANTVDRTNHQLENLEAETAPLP

[10] = target: T4, recombinant human κ-opioid receptor; assay: radioligand displacement, [3H]-U-69, […]; type: binding
[11] = target: T6, rat recombinant κ-opioid receptor (Rattus norvegicus, UniProt P34975); assay: […]-GTPγS binding functional assay; type: biochemical; conditions: antagonist mode, against agonist
T6 sequence (P34975 whole entry): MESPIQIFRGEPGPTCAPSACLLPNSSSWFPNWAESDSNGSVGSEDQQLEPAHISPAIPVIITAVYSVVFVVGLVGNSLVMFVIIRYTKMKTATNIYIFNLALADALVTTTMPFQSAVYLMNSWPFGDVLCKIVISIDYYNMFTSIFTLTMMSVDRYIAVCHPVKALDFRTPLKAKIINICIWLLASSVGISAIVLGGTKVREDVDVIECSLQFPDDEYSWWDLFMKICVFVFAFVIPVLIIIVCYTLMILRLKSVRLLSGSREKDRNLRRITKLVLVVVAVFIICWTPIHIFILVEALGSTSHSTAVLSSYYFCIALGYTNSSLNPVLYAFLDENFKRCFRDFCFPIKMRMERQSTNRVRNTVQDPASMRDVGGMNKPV

[12] = target: T5, rat recombinant μ-opioid receptor; assay: […]-GTPγS binding functional assay; type: biochemical
[13] = target: T6, rat recombinant κ-opioid receptor; assay: […]-GTPγS binding functional assay; type: biochemical
[14] = target: T1, recombinant human δ-opioid receptor; assay: […]-GTPγS binding functional assay; type: biochemical; conditions: antagonist mode, against agonist
[15] = target: T6, rat recombinant κ-opioid receptor; assay: […]-GTPγS binding functional assay; type: biochemical; remark: listed apart in the source
[16] = target: T3, recombinant human μ-opioid receptor; assay: […]-GTPγS binding functional assay; type: biochemical
[17] = target: T5, rat recombinant μ-opioid receptor; assay: […]-GTPγS binding functional assay; type: biochemical; conditions: antagonist mode, against agonist
[18] = target: T2, rat recombinant δ-opioid receptor; assay: […]-GTPγS binding functional assay; type: biochemical

T1 sequence (P41143 whole entry): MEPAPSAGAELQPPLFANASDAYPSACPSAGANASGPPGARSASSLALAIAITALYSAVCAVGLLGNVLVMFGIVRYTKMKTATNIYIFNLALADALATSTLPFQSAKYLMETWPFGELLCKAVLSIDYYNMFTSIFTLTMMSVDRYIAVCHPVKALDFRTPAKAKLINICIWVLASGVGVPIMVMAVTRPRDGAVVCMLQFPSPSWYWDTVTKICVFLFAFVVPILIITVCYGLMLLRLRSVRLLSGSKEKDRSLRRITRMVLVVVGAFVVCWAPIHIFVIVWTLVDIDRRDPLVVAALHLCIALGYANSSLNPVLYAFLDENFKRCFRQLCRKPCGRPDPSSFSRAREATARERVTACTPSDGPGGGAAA
T2 sequence (P33533 whole entry): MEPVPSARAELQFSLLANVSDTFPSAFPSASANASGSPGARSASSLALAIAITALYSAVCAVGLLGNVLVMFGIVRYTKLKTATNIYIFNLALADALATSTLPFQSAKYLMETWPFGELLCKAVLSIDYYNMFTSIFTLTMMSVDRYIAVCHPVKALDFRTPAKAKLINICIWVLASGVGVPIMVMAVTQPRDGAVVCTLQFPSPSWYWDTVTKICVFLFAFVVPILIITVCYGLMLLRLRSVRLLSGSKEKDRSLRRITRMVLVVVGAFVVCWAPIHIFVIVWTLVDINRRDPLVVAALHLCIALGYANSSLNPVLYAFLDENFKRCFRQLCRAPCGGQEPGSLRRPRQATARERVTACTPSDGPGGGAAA

For `CC(C)(NC(=O)C1=C(O)[C@@H]2Oc3c(O)ccc4c3[C@@]23CCN(CC2CC2)[C@H](C4)[C@]3(O)C1)c1nc(-c2ccccc2)no1` [naldemedine], the Ki [1] was 0.43 ± 0.08 nM, the Ki [2] was 0.96 ± 0.06 nM and the “Antagonist activity (nmol L^-1) / δ” value [3] was 0.22 ± 0.02 nmol/L. For the same molecule, the Ki [4] was 0.34 ± 0.03 nM, the “Antagonist activity (nmol L^-1) / κ” value [5] was 0.44 nmol/L and the EC50 [6] was > 10000 nM. For the same molecule, the “Antagonist activity (nmol L^-1) / μ” value [7] was 0.50 ± 0.05 nmol/L, the EC50 [8] was > 10000 nM and the Ki [9] was 1.4 ± 0.24 nM. For the same molecule, the Ki [10] was 0.94 nM, the “Antagonist activity (nmol L^-1) / κ” value [11] was 0.49 ± 0.02 nmol/L and the EC50 [12] was > 10000 nM. For the same molecule, the EC50 [13] was > 10000 nM, the “Antagonist activity (nmol L^-1) / δ” value [14] was 0.27 ± 0.03 nmol/L and the IC50 [15] was 12.2 ± 0.57 nM. For the same molecule, the EC50 [16] was > 10000 nM, the “Antagonist activity (nmol L^-1) / μ” value [17] was 0.56 ± 0.02 nmol/L and the EC50 [18] was > 10000 nM.
